# Bioassay records (PubChem)
# bIAP inhibitor: blocks bovine intestinal alkaline phosphatase activity; inhibition, % at 20 µM; 190,000 tested, under 10 active; purified bovine IAP, CDP-star luminescence, 30 min; AID 1019;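 active means over 50% inhibition of intestinal alkaline phosphatase at 20 µM in the single-dose screen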
#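 Assay system: bovine IAP enzyme; medium: DEA buffer 100 mM, pH 9.8, with MgCl2 1.0 mM, ZnCl2 0.02 mM; doses: 20 µM single dose; incubation: enzyme reaction for 30 min at room temperature; detection: CDP-star luminescence signal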
# mIAP act: increases mouse intestinal alkaline phosphatase activity; activation factor at 10 µM; AID 2805; 330,000 compounds, 0.24% hits; muIAP, CDP-Star luminescence, 30 min; stronger effect = higher value; 1 = vehicle-only enzyme signal, 0 = enzyme-free wells;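 active means activation factor of at least 2 at 20 µM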
#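 Assay system: mouse IAP enzyme; Reagent: CDP-Star chemiluminescent phosphatase substrate; Compound: DMSO-dissolved test compounds; Incubation: 30 min, room temperature; Technique: luminescence from enzymatic CDP-Star hydrolysis; Controls: DMSO-only wells and no-enzyme negative control.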
# hIAP inh: blocks human intestinal alkaline phosphatase; P09923; purified IAP, CDP-Star luminescence, 30 min; inhibition, % at 10 µM; 330,000 compounds, 0.12% hits; AID 2544;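 active means inhibition reaching a set limit with compound at 10 µM in the primary screen, cut at about 35% in these data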
# Target sequence (P09923 whole entry, looked up): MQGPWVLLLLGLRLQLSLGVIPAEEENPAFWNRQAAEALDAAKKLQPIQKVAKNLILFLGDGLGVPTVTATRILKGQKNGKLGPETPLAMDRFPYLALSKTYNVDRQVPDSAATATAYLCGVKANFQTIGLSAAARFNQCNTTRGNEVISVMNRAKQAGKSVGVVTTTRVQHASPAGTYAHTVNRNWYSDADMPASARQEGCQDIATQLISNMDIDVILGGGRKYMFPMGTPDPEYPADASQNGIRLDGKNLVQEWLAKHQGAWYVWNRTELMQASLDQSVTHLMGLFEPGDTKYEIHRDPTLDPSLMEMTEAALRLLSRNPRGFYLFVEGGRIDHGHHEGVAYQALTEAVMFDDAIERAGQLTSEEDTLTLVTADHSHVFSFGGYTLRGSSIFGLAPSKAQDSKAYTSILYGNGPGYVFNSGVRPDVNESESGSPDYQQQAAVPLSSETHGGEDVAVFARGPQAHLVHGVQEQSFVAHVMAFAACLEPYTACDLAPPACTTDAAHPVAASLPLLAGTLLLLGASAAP
# hIAP activ: increases human intestinal alkaline phosphatase activity; P09923; purified human IAP, CDP-Star luminescence, 30 min; stronger effect = higher value; 1 = vehicle-only enzyme, 0 = enzyme-free background; activation factor at 10 µM; 330,000 compounds, 0.16% hits;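 active means activation factor of the enzyme at least 2-fold when tested at 20 µM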
# mIAP inh: mouse IAP inhibition; inhibition, % at 10 µM; AID 2806; purified mouse IAP, CDP-Star luminescence, 30 min; 330,000 compounds, 0.2% hits;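 active means inhibition of at least 40% at 10 µM in the primary screen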
# bIAP act: increases bovine intestinal alkaline phosphatase activity. purified bovine IAP, CDP-star luminescence, 30 min; stronger effect = higher value; fold of DMSO-control signal, blank-subtracted. activation factor at 20 µM. 200,000 compounds, 0.17% hits;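 active means activation factor of 2 or more at 20 µM, a signal rise over negative controls twice the positive control's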
# hIAP act conf: human IAP activation confirmation; shares compounds with hIAP activ; purified IAP, CDP-Star luminescence, 30 min; stronger effect = lower value; activation (%Activity, negative = activation), % at 8.3 µM; 880 compounds, 10% hits;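 active means at least twofold enzyme activation in any of six single-dose repeats, which the averaged readout prints as negative percent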
# A number is an active result; n = inactive; x = not tested or not shown. Rows were chosen to be rich in hits. Some 0.72% of all compounds tested hit in one or more screens of this group.
SMILES,bIAP inhibitor,mIAP act,hIAP inh,hIAP activ,mIAP inh,bIAP act,hIAP act conf
CCOC(=O)c1c(-c2ccccc2)csc1NC(=O)COc1ccc2c(C)cc(=O)oc2c1,n,n,43.8,n,n,n,n
CCNc1nc(NCC)nc(-n2nc(C)cc2C)n1,n,n,40.7,n,n,n,n
O=C(NN=C1CCCC1)c1sc2ccccc2c1Cl,n,n,n,n,n,n,x
CCN(CC)CCN=C1CCCc2ccccc2N1,n,n,52.5,n,n,n,n
CCN(CC)S(=O)(=O)c1ccc(Cl)c(NC(=O)COC(=O)c2ccc([N+](=O)[O-])o2)c1,x,n,n,n,n,x,x
COC(=O)/C(C#N)=C/c1c(Oc2cc(C)cc(C)c2)nc2ccccn2c1=O,x,n,n,2.03,n,x,n
CCN1/C(=C/c2ccc3cc(C)ccc3[n+]2CC)Sc2ccc3sccc3c21,x,n,35.2,n,43.4,x,n
O=S1(=O)CCOC[C@H](CC2CCCCC2)N1Cc1ccccc1Br,x,n,n,n,n,x,x
CC(C)(C)c1ccc(C(=O)Nc2ccc(CN3CCS(=O)(=O)CC3)cc2)cc1,x,n,38.6,n,n,x,n
Cc1ccc(S(=O)(=O)c2cc3ccccc3nc2N)cc1,n,n,n,n,n,n,x
COc1cccc(/C=N/NC(=O)c2cc(-c3cccn3C)n[nH]2)c1O,n,n,n,2.45,n,n,n
COc1ccc(NC(=O)CN2C(=O)COc3ccc(S(=O)(=O)N4CCCCCC4)cc32)cc1,x,n,36.9,n,n,x,n
O=C(COc1ccc(Br)cc1)NCCCn1ccnc1,x,n,n,2.55,n,x,n
CC(C)NC(=O)/C(C#N)=C\c1ccc(N(C)C)o1,n,n,35.1,n,n,n,n
COc1c(-c2ccc(O)c(O)c2)oc2cc(O)cc(O)c2c1=O,x,n,59.6,n,n,x,n
CCn1c(C)nc2cc(C(=O)NNC(=S)Nc3ccccc3)ccc21,n,n,n,2.11,n,n,n
C#CCOCCOCCOCCNc1nc(N2CCN(C(=O)[C@H](CCC(=O)O)n3cc([C@@H](N)[C@H](C)CC)nn3)CC2)nc(N2CCN(C(=O)[C@H](CCC(=O)O)n3cc([C@@H](N)CCSC)nn3)CC2)n1,x,n,n,n,n,x,x
C=CCn1cc(CN2CCC(C(=O)Nc3ccc(Oc4cccnc4)cc3)CC2)c(C)n1,x,n,n,n,n,x,x
CCn1c(C)nc2cc(C(=O)N/N=C/c3cccc(O)c3O)ccc21,n,n,n,2.6,n,n,-42.9
COc1cccc(N2CC(O)=C(c3nc4ccccc4c(=O)[nH]3)C2=N)c1,n,n,n,2.12,n,n,n
C#CCOCCOCCOCCNc1nc(N2CCN(C(=O)CCCCCCCCCCNC(=O)[C@H](CO)n3cc(CCCSC)nn3)CC2)nc(N2CCN(C(=O)CCCCCCCCCCNC(=O)[C@H](CO)n3cc(CCCSC)nn3)CC2)n1,x,n,n,n,n,x,x
O=C(O)CCCN1C(=O)/C(=C\c2ccco2)SC1=S,n,x,x,x,x,n,x
O=C(NCC1CCCO1)c1ccc(Br)s1 (configuration not stated),x,n,40.1,n,n,x,n
CCCN1C2CCCC1CC(NC(=S)Nc1cccc(C)c1)C2 (configuration not stated),n,n,n,n,n,n,x
c1ccc(COc2ccc(CNn3cnnc3)cc2)cc1,n,n,54.4,n,n,n,n
SMILES,bIAP inhibitor,mIAP act,hIAP inh,hIAP activ,mIAP inh,bIAP act,hIAP act conf
CC(C)Oc1ccc(C(=O)Nc2ncn[nH]2)cc1,x,n,n,2.01,n,x,-64.7
COc1cc(CSc2ncn[nH]2)c(OC)cc1CSc1ncn[nH]1,n,n,n,2.71,n,n,n
COC(=O)c1nnn(-c2nonc2N)c1CSc1nc2ccccc2o1,n,n,n,3.27,n,n,n
O=C(NNC(=O)c1nc2ccccc2[nH]1)OCc1ccccc1,x,n,n,2.61,n,x,n
Cc1ccc(C2c3c(-c4ccccc4O)n[nH]c3C(=O)N2Cc2ccncc2)cc1 (configuration not stated),n,n,n,2.31,n,n,n
Cc1cccc(N=Cc2cc3c(cc2[N+](=O)[O-])OCO3)c1,n,n,n,n,n,n,x
CCN1/C(=C/c2ccc3cc(C)ccc3[n+]2CC)Sc2ccccc21,n,n,36.9,n,n,n,n
COc1ccc(NC(=O)NC(C)c2ccc3c(c2)OCO3)cc1OC (configuration not stated),x,n,n,n,n,x,x
COc1cc(/C=C2\SC(=S)N(NC(=O)c3ccccc3O)C2=O)ccc1O,x,n,n,n,n,x,x
COc1ccc(C=C2C(=O)c3ccccc3C2=O)cc1O,x,n,44.7,n,n,n,n
COc1ccc(C2c3c(-c4ccccc4O)n[nH]c3C(=O)N2Cc2ccco2)cc1 (configuration not stated),x,n,n,2.23,n,x,n
COc1cccc(C(=O)Nc2ccc(N3CCN(C(=O)c4cccs4)CC3)cc2)c1,x,n,n,n,n,x,x
O=C(CN1CCCC1)Nc1ccc(F)cc1,n,n,n,n,n,n,x
Cc1nc(SCC(=O)Nc2ccc(OCc3ccccc3)cc2)n[nH]1,n,n,n,n,n,n,x
Cc1ccc(CNS(=O)(=O)c2ccc3c(c2)NC(=O)C(C)S3)cc1 (configuration not stated),x,n,n,n,n,x,x
CCOC(=O)c1ccc(NC(=O)c2nc[nH]c2C(=O)N[C@@H](CC(C)C)C(=O)OC(C)(C)C)cc1,x,n,n,2.03,n,x,n
Cc1cc(C)nc(Nc2n[nH]c(COc3ccc4ccccc4c3)n2)n1,n,n,n,2.03,n,n,n
CC(C)(C)OC(=O)NCCCC[C@H](NC(=O)c1[nH]cnc1C(=O)Nc1ccc(CNC(=O)OC(C)(C)C)cc1)C(=O)OC(C)(C)C,x,n,n,2.72,n,x,n
CC1=Nc2ccccc2N=C(NC(=O)CSC(=S)N2CCCCC2)C1c1ccccc1 (configuration not stated),x,n,n,n,n,x,x
Cc1cc(C)cc(NC(=S)NC2CC3CCCC(C2)N3CC(C)C)c1 (configuration not stated),n,n,n,n,n,n,x
CCOC(=O)C1CCN(S(=O)(=O)c2cc(C(=O)N3CCCCC3)ccc2OC)CC1,x,n,n,n,n,x,x
COc1cc(NC(C)CCCN)c2ncccc2c1 (configuration not stated),x,n,51.7,n,n,x,n
COc1cccc(NC(=O)Nc2ccncc2)c1,n,n,n,n,n,n,x
CC(=O)c1c(C)oc2ccc(NS(=O)(=O)c3ccc(O)c(C(=O)O)c3)cc12,n,n,n,n,n,n,x
Cc1ccc(C)c(NC(=O)CCC(=O)N/N=C/c2ccc[nH]2)c1,n,n,n,n,n,n,x
SMILES,bIAP inhibitor,mIAP act,hIAP inh,hIAP activ,mIAP inh,bIAP act,hIAP act conf
O=C(Nc1ncccn1)C1CCCCC1,n,n,n,n,n,n,x
O=C(CSS(=O)(=O)O)N1CCN(C(=O)c2ccoc2)CC1,x,n,n,n,n,x,x
Cc1nc(Nc2nc3c(c(=O)[nH]2)CCC3)nc2ccccc12,x,n,n,2.77,n,x,-77.6
CCC(C)[C@@H]1NC(=O)N(CCCN2CCCC2=O)C1=O (some centres not stated),x,n,n,n,n,x,x
Oc1ccc(/C=N\Nc2cc(N3CCOCC3)nc(N3CCOCC3)n2)c(O)c1,n,n,n,n,n,n,x
CCn1c(C)nc2cc(C(=O)N/N=C/c3ccccc3)ccc21,n,n,n,n,n,n,x
CCOC(=O)C1=C(c2ccc(OC)cc2)OC(N)=C(C#N)C1c1cccnc1 (configuration not stated),x,n,n,2.95,n,x,n
CC(=O)c1cccc(NC(=O)NC2CCCCCCC2)c1,x,n,n,n,n,x,x
